# Tests used:
# [1] = system: Human immunodeficiency virus 1; assay: Antiviral activity against HIV1 with reverse transcriptase V106A mutant in presence of 40% normal human serum; format: functional, organism-based
# [2] = Volume of distribution in Sprague-Dawley rat at 10 mg/kg, po and 3 mg/kg, iv; format: ADME, organism-based; conditions: in vivo
# Outline: (§1)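 Three Sprague-Dawley rats, averaged. Oral dose 10 mpk in 0.5% methocel; intravenous dose 3 mpk in DMSO. Individual values within 25% of mean.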
# [3] = Clearance in Beagle dog at 10 mg/kg, po and 2 mg/kg, iv; format: ADME, organism-based, Canis lupus familiaris; conditions: in vivo
# Outline: (§2)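 Three beagle dogs, averaged. Oral dose 10 mpk in 0.5% methocel; intravenous dose 2 mpk in DMSO. Individual values within 25% of mean.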
# [4] = species: Canis familiaris; assay: Toxicity in cardiovascular dog model assessed as effect on QTc intervals; format: organism-based, Canis lupus familiaris, Heart; conditions: in vivo
# Outline: (§3)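 Conscious dog cardiovascular model, with QTc, heart rate and blood pressure monitored at plasma levels up to 55 µM.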
# [5] = Volume of distribution in Beagle dog at 10 mg/kg, po and 2 mg/kg, iv; format: ADME, organism-based, Canis lupus familiaris; conditions: in vivo; outline: as §2
# [6] = system: Human immunodeficiency virus 1; assay: Antiviral activity against HIV1 with reverse transcriptase K103N/Y181C/G190A mutant in presence of 40% normal human serum; format: functional, organism-based
# [7] = system: Human immunodeficiency virus 1; assay: Antiviral activity against wild type HIV1 in presence of 40% normal human serum; format: functional, organism-based
# Outline: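 Monogram Bioscience PhenoScreen cell-culture assay run with 40% NHS. […] Value is the geometric mean of n = 2.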
# [8] = system: Human immunodeficiency virus 1; assay: Antiviral activity against HIV1 with reverse transcriptase K103N mutant in presence of 40% normal human serum; format: functional, organism-based
# [9] = Volume of distribution in rhesus monkey at 10 mg/kg, po and 2 mg/kg, iv; format: ADME, organism-based, Macaca mulatta; conditions: in vivo
# [10] = system: Human immunodeficiency virus 1; assay: Antiviral activity against HIV1 with reverse transcriptase L100I mutant in presence of 40% normal human serum; format: functional, organism-based
# [11] = Clearance in rhesus monkey at 10 mg/kg, po and 2 mg/kg, iv; format: ADME, organism-based, Macaca mulatta; conditions: in vivo
# [12] = system: Human immunodeficiency virus 1; assay: Antiviral activity against HIV1 with reverse transcriptase K103N/P225H mutant in presence of 40% normal human serum; format: functional, organism-based
# [13] = species: Canis familiaris; assay: Toxicity in cardiovascular dog model assessed as effect on blood pressure; format: organism-based, Canis lupus familiaris; conditions: in vivo; outline: as §3
# [14] = system: Human immunodeficiency virus 1; assay: Antiviral activity against HIV1 with reverse transcriptase K103N/V179E mutant in presence of 40% normal human serum; format: functional, organism-based
# [15] = system: Human immunodeficiency virus 1; assay: Antiviral activity against HIV1 with reverse transcriptase G190S mutant in presence of 40% normal human serum; format: functional, organism-based
# [16] = system: Human immunodeficiency virus 1; assay: Antiviral activity against HIV1 with reverse transcriptase K103N mutant infected in human MT4 cells after 72 hrs in presence of 10% fetal bovine serum; format: functional; conditions: Human immunodeficiency virus 1, MT4, 72 h; read-out: CIC95
# Outline: (§4)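 Mutant HIV-1 spread was assayed in MT-4 human T-lymphoid cells kept in RPMI 1640 with 10% FBS. CIC95 is the concentration that inhibits viral spread by >95%. Values are geometric means of two determinations, or mean with standard deviation where n > 3. Cytotoxicity was checked up to an assay limit of 8.3 µM.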
# [17] = system: Rattus norvegicus; assay: Half life in Sprague-Dawley rat at 10 mg/kg, po and 3 mg/kg, iv; format: ADME, organism-based; conditions: in vivo; outline: as §1
# [18] = system: Human immunodeficiency virus 1; assay: Antiviral activity against HIV1 with reverse transcriptase G190A mutant in presence of 40% normal human serum; format: functional, organism-based
# [19] = system: Human immunodeficiency virus 1; assay: Antiviral activity against HIV1 with reverse transcriptase K103N/Y181C mutant in presence of 40% normal human serum; format: functional, organism-based
# [20] = AUC in Sprague-Dawley rat at 10 mg/kg, po; format: ADME, organism-based; set-up: dose 10 mg/kg, route oral; conditions: plasma
# [21] = system: Human immunodeficiency virus 1; assay: Antiviral activity against HIV1 with reverse transcriptase V179E mutant in presence of 40% normal human serum; format: functional, organism-based
# [22] = Oral bioavailability in Sprague-Dawley rat at 10 mg/kg; format: ADME, organism-based; conditions: in vivo
# [23] = Oral bioavailability in Beagle dog at 10 mg/kg; format: ADME, organism-based, Canis lupus familiaris; conditions: in vivo; outline: as §2
# [24] = Clearance in Sprague-Dawley rat at 10 mg/kg, po and 3 mg/kg, iv; format: ADME, organism-based; conditions: in vivo; outline: as §1
# [25] = system: Canis familiaris; assay: Half life in Beagle dog at 10 mg/kg, po and 2 mg/kg, iv; format: ADME, organism-based, Canis lupus familiaris; conditions: in vivo; outline: as §2
# [26] = system: Human immunodeficiency virus 1; assay: Antiviral activity against HIV1 with reverse transcriptase K101E/G190A mutant in presence of 40% normal human serum; format: functional, organism-based
# [27] = system: Human immunodeficiency virus 1; assay: Antiviral activity against HIV1 with reverse transcriptase Y181C/G190A mutant in presence of 40% normal human serum; format: functional, organism-based
# [28] = system: Human immunodeficiency virus 1; assay: Antiviral activity against HIV1 with reverse transcriptase Y188L mutant in presence of 40% normal human serum; format: functional, organism-based
# [29] = AUC in Beagle dog at 10 mg/kg, po; format: ADME, organism-based, Canis lupus familiaris; set-up: dose 10 mg/kg, route oral; conditions: plasma; outline: as §2
# [30] = Solubility at pH 2; format: physicochemical; conditions: buffer
# [31] = system: Human immunodeficiency virus 1; assay: Antiviral activity against HIV1 with reverse transcriptase K103N/G190A mutant in presence of 40% normal human serum; format: functional, organism-based
# [32] = system: Human immunodeficiency virus 1; assay: Antiviral activity against wild type HIV1 infected in human MT4 cells after 72 hrs in presence of 10% fetal bovine serum; format: functional; conditions: Human immunodeficiency virus 1, MT4, 72 h; read-out: CIC95
# Outline: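 MT-4 human T-lymphoid cells in RPMI 1640 with 10% FBS. CIC95 is the concentration that inhibits viral spread by >95%. Values are either geometric means of two determinations or given with standard deviations for n > 3 or n > 50.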
# [33] = system: Human immunodeficiency virus 1; assay: Antiviral activity against HIV1 with reverse transcriptase Y181C mutant in presence of 40% normal human serum; format: functional, organism-based
# [34] = species: Canis familiaris; assay: Toxicity in cardiovascular dog model assessed as effect on heart rate; format: organism-based, Canis lupus familiaris; conditions: in vivo; outline: as §3
# [35] = Oral bioavailability in rhesus monkey at 10 mg/kg; format: ADME, organism-based, Macaca mulatta; conditions: in vivo
# [36] = system: Human immunodeficiency virus 1; assay: Antiviral activity against HIV1 with reverse transcriptase Y181C mutant infected in human MT4 cells after 72 hrs in presence of 10% fetal bovine serum; format: functional; conditions: Human immunodeficiency virus 1, MT4, 72 h; read-out: CIC95; outline: as §4
# [37] = system: Human immunodeficiency virus 1; assay: Antiviral activity against wild type HIV1 infected in human MT4 cells after 72 hrs in presence of 50% normal human serum; format: functional; conditions: Human immunodeficiency virus 1, MT4, 72 h; read-out: CIC95
# Outline: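 MT-4 human T-lymphoid cells in RPMI 1640 with 50% NHS. CIC95 is the concentration that inhibits viral spread by >95%. Values are either geometric means of two determinations or given with standard deviations for n > 3 or n > 50.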
# [38] = AUC in rhesus monkey at 10 mg/kg, po; format: ADME, organism-based, Macaca mulatta; set-up: dose 10 mg/kg, route oral; conditions: plasma
# [39] = system: Human immunodeficiency virus 1; assay: Antiviral activity against HIV1 with reverse transcriptase F227L mutant in presence of 40% normal human serum; format: functional, organism-based
# [40] = system: Human immunodeficiency virus 1; assay: Antiviral activity against HIV1 with reverse transcriptase P236L mutant in presence of 40% normal human serum; format: functional, organism-based
# [41] = molecular target: Human immunodeficiency virus type 1 reverse transcriptase (Human immunodeficiency virus 1, UniProt Q72547); assay: Inhibition of wild type HIV1 RT polymerase by SPA
# [42] = molecular target: Human immunodeficiency virus type 1 reverse transcriptase (Human immunodeficiency virus 1, UniProt Q72547, K103N); assay: Inhibition of HIV1 RT polymerase K103N mutant by SPA
# [43] = molecular target: Human immunodeficiency virus type 1 reverse transcriptase (Human immunodeficiency virus 1, UniProt Q72547, Y181C); assay: Inhibition of HIV1 RT polymerase Y181C mutant by SPA
smiles,measurement,setting,value
N#Cc1cc(Cl)cc(Oc2cc(OCc3n[nH]c4nc(N)ccc34)ccc2Cl)c1,IC50,[1],147 nM
same,Vd,[2],2 L/kg
same,clearance,[3],5.8 mL/min/kg
same,Activity,[4],Non-toxic
same,Vd,[5],1.7 L/kg
same,IC50,[6],98.3 nM
same,IC50,[7],1.35 nM
same,IC50,[8],4.4 nM
same,Vd,[9],1.9 L/kg
same,IC50,[10],1.8 nM
same,clearance,[11],15.8 mL/min/kg
same,IC50,[12],1.2 nM
same,Activity,[13],Non-toxic
same,IC50,[14],9.6 nM
same,IC50,[15],7.6 nM
same,IC95,[16],11.4 nM
same,t1/2,[17],3.5 h
same,IC50,[18],1.5 nM
same,IC50,[19],84 nM
same,AUC,[20],22.7 µM·h
same,IC50,[21],5 nM
same,bioavailability,[22],52%
same,bioavailability,[23],47%
same,clearance,[24],9 mL/min/kg
same,t1/2,[25],3.9 h
same,IC50,[26],10.1 nM
same,IC50,[27],14.8 nM
same,IC50,[28],> 1000 nM
same,AUC,[29],31.3 µM·h
same,solubility,[30],10 µg/mL
same,IC50,[31],9.6 nM
same,IC95,[32],8.4 nM
same,IC50,[33],5.6 nM
same,Activity,[34],Non-toxic
same,bioavailability,[35],1%
same,IC95,[36],19 nM
same,IC95,[37],34 nM
same,AUC,[38],0.3 µM·h
same,IC50,[39],0.7 nM
same,IC50,[40],4.2 nM
N#Cc1cc(Cl)cc(Oc2cc(OCc3n[nH]c4cnccc34)ccc2Cl)c1,IC50,[41],0.8 nM
same,IC50,[42],1.3 nM
same,IC95,[16],34.2 nM
same,IC50,[43],3.9 nM
same,IC95,[32],10.8 nM
same,IC95,[36],31 nM
same,IC95,[37],34 nM

# — ChEMBL document CHEMBL1140177 (J Med Chem, 2008)
